# Columns and labels:
# [1] = biological target: T1, 3-oxo-5-alpha-steroid 4-dehydrogenase 2 (Homo sapiens, UniProt P31213); test: In vitro inhibition of human steroid 5-alpha-reductase type 2 in SW-13-transfected cells; format: cell-based
# T1 sequence (P31213 whole entry): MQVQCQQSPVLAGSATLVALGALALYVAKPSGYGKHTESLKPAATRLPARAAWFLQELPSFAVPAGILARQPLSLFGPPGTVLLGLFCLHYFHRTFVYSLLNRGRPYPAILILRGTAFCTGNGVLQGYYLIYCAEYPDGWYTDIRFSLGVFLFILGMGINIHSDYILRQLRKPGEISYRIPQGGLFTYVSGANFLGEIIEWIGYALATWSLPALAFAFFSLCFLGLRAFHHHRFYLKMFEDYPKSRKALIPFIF
# In short: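 Homogenate of SW-13 cells transfected with human type II 5α-reductase cDNA; 5 nM [3H]androstenedione, 500 μM NADPH, 50 mM Tris HCl pH 7.5 with 20% glycerol, 1 mM EDTA; 60 min, 37 °C. Ether extraction with steroid carriers, TLC, radioactivity counted; androstanedione formed as % of control.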
# [2] = biological target: T2, 3-oxo-5-alpha-steroid 4-dehydrogenase 1 (Homo sapiens, UniProt P18405); test: In vitro inhibition of human steroid 5-alpha-reductase type I in Du-145 cells; format: cell-based
# T2 sequence (P18405 whole entry): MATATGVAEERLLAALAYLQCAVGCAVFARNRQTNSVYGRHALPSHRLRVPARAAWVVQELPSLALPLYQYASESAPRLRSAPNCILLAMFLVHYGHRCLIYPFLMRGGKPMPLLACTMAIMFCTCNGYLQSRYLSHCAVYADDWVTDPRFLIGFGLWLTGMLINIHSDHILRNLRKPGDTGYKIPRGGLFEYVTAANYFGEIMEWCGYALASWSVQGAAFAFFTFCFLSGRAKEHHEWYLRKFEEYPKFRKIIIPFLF
# In short: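 Intact DU-145 cells (passages 60–90), 100000 cells/well, adhered 24 h; compounds in ethanol diluted in DMEM/2% charcoal-adsorbed FBS with 5 nM [3H]androstenedione, 24 h at 37 °C, 5% CO2. Ether extraction, TLC, radioactivity; androstanedione, androsterone, epiandrosterone formed as % of control.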
SMILES,IC50 [1] [nM],IC50 [2] [nM]
CN1C(=O)CC[C@@]2(C)C1=CCC1C2CC[C@@]2(C)C1CC[C@@H]2N(C)C=O (stereo partly specified),> 1000,1900
CC(C)C(=O)N(c1ccc([N+](=O)[O-])cc1)[C@H]1CCC2C3CC[C@H]4N(C)C(=O)CC[C@]4(C)C3CC[C@@]21C (stereo partly specified),> 1000,32.8
CC(C)C(=O)N(c1ccc([N+](=O)[O-])c(C(F)(F)F)c1)[C@H]1CCC2C3CC[C@H]4N(C)C(=O)CC[C@]4(C)C3CC[C@@]21C (stereo partly specified),> 1000,59.8
COc1ccc(N(C(=O)C(C)C)[C@H]2CCC3C4CC[C@H]5N(C)C(=O)CC[C@]5(C)C4CC[C@@]32C)cc1 (stereo partly specified),> 100,5.44
CN1C(=O)CC[C@]2(C)C3CC[C@@]4(C)C(CC[C@@H]4N(C(=O)c4ccccc4)c4ccccc4)C3CC[C@@H]12 (stereo partly specified),3.75,2.93
CCCCCN(C(=O)CCC)[C@H]1CCC2C3CC[C@H]4N(C)C(=O)CC[C@]4(C)C3CC[C@@]21C (stereo partly specified),> 100,3.31
CCCCCN(C(=O)c1ccccc1)[C@H]1CCC2C3CC[C@H]4N(C)C(=O)CC[C@]4(C)C3CC[C@@]21C (stereo partly specified),> 100,3.22
COc1ccc(N(C(=O)c2ccccc2)[C@H]2CCC3C4CC[C@H]5N(C)C(=O)CC[C@]5(C)C4CC[C@@]32C)cc1 (stereo partly specified),> 1000,2.11
CN(C=O)[C@H]1CCC2C3CC[C@H]4NC(=O)CC[C@]4(C)C3CC[C@@]21C (stereo partly specified),> 1000,3700
CCCCCN(C(=O)CCCC)[C@H]1CCC2C3CC[C@H]4N(C)C(=O)CC[C@]4(C)C3CC[C@@]21C (stereo partly specified),> 100,1.77
CCCCCN(C(=O)CCCCBr)[C@H]1CCC2C3CC[C@H]4N(C)C(=O)CC[C@]4(C)C3CC[C@@]21C (stereo partly specified),1000,2.42
CN(C=O)[C@H]1CCC2C3CC[C@H]4NC(=O)C=C[C@]4(C)C3CC[C@@]21C (stereo partly specified),> 1000,207
CC(C)(C)NC(=O)[C@H]1CC[C@H]2[C@@H]3CC[C@H]4NC(=O)C=C[C@]4(C)[C@H]3CC[C@]12C [FINASTERIDE],4.53,26.3
CN(C=O)[C@H]1CCC2C3CC[C@H]4N(C)C(=O)C=C[C@]4(C)C3CC[C@@]21C (stereo partly specified),> 1000,124
CCCCCN(C(=O)CC)[C@H]1CCC2C3CC[C@H]4N(C)C(=O)CC[C@]4(C)C3CC[C@@]21C (stereo partly specified),> 100,4.56
CN1C(=O)CC[C@]2(C)C3CC[C@@]4(C)C(CC[C@@H]4N(C=O)Cc4ccccc4)C3CC[C@@H]12 (stereo partly specified),> 100,5.63

# Further lines, results first:
IC50 [1] [nM],IC50 [2] [nM],SMILES
18.4,16.9,CCCCCCCCN(C=O)[C@H]1CCC2C3CC[C@H]4N(C)C(=O)CC[C@]4(C)C3CC[C@@]21C (stereo partly specified)
> 100,,CCC(CC)N(C=O)[C@H]1CCC2C3CC[C@H]4N(C)C(=O)CC[C@]4(C)C3CC[C@@]21C (stereo partly specified)
> 100,,CN1C(=O)CC[C@]2(C)C3CC[C@@]4(C)C(CC[C@@H]4N(C=O)C4CCCCC4)C3CC[C@@H]12 (stereo partly specified)
> 100,2.35,CN1C(=O)CC[C@]2(C)C3CC[C@@]4(C)C(CC[C@@H]4N(C=O)CCC(C)(C)C)C3CC[C@@H]12 (stereo partly specified)
> 100,5.08,CCCN(C=O)[C@H]1CCC2C3CC[C@H]4N(C)C(=O)CC[C@]4(C)C3CC[C@@]21C (stereo partly specified)
> 100,7.25,CCCCCCN(C=O)[C@H]1CCC2C3CC[C@H]4N(C)C(=O)CC[C@]4(C)C3CC[C@@]21C (stereo partly specified)
582,10.5,CC(C)C(=O)N(c1ccccc1)[C@H]1CCC2C3CC[C@H]4N(C)C(=O)CC[C@]4(C)C3CC[C@@]21C (stereo partly specified)
> 100,3.05,CCCCN(C=O)[C@H]1CCC2C3CC[C@H]4N(C)C(=O)CC[C@]4(C)C3CC[C@@]21C (stereo partly specified)
> 100,,CCCCN(C(C)=O)[C@H]1CCC2C3CC[C@H]4N(C)C(=O)CC[C@]4(C)C3CC[C@@]21C (stereo partly specified)
> 100,2.19,CC(C)CCN(C=O)[C@H]1CCC2C3CC[C@H]4N(C)C(=O)CC[C@]4(C)C3CC[C@@]21C (stereo partly specified)
> 100,7.31,CC(C)CN(C=O)[C@H]1CCC2C3CC[C@H]4N(C)C(=O)CC[C@]4(C)C3CC[C@@]21C (stereo partly specified)
7.48,4.14,CCN(CC)C(=O)[C@H]1CC[C@H]2[C@@H]3CC[C@H]4N(C)C(=O)CC[C@]4(C)[C@H]3CC[C@]12C
1000,,CN(C=O)[C@H]1CCC2C3CC[C@H]4N(C)C(=O)CC[C@]4(C)C3CC[C@@]21C (stereo partly specified)
> 100,,CN1C(=O)CC[C@]2(C)C3CC[C@@]4(C)C(CC[C@@H]4N(C=O)C4CC4)C3CC[C@@H]12 (stereo partly specified)
> 100,9.53,CC(C)N(C=O)[C@H]1CCC2C3CC[C@H]4N(C)C(=O)CC[C@]4(C)C3CC[C@@]21C (stereo partly specified)
14,9.57,CCCCCCCN(C=O)[C@H]1CCC2C3CC[C@H]4N(C)C(=O)CC[C@]4(C)C3CC[C@@]21C (stereo partly specified)
> 100,0.91,CCCCCN(C=O)[C@H]1CCC2C3CC[C@H]4N(C)C(=O)CC[C@]4(C)C3CC[C@@]21C (stereo partly specified)

# — ChEMBL document CHEMBL1128284, “Synthesis and in vitro activity of 17 beta-(N-alkyl/arylformamido)- and 17 beta-[(N-alkyl/aryl)alkyl/arylamido]-4-methyl-4-aza-3-oxo-5 alpha-androstan-3-ones as inhibitors of human 5 alpha-reductases and antagonists of the androgen receptor” (J Med Chem, 1995)
